Source: PubChem (Johns Hopkins Ion Channel Center)
Kir21 inh = inhibitors of mouse Kir2.1 inward-rectifier potassium channel. Inward rectifier potassium channel 2 (Mus musculus), P35561. HEK293-Kir2.1, FluxOR thallium flux fluorescence; hits give low values. B-score at 10 µM. actives 0.85% (n = 310,000);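 active means fluorescence ratio B-score at or below minus 3 SD of library scores, with starting-brightness B-score within 2 SD, cut at about -4.2 in these data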;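 further: channel flux triggered by added potassium and thallium sulfate stimulus; B-score of peak minus minimum fluorescence over baseline after thallium stimulus; more negative B-score means stronger Kir2.1 block with less thallium influx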
Target sequence (P35561 whole entry, looked up): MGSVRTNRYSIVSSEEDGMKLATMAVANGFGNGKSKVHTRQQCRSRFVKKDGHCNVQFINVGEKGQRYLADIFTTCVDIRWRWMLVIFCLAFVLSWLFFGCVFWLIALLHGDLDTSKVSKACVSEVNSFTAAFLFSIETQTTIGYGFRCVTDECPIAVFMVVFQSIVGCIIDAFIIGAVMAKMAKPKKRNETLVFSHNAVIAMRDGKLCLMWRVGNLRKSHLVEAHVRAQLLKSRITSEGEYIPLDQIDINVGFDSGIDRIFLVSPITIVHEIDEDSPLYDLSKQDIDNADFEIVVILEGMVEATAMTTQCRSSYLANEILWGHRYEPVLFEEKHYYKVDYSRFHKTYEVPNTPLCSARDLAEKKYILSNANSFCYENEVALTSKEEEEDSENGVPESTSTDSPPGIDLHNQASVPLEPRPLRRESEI
MrgX1 antag = antagonists of human MrgX1 receptor, primary screen, HEK293 cells, Fluo-4 calcium flux | BAM8-22 antagonism; hits give low values | B-score at 10 µM | actives 1.3% (n = 310,000) | Mas-related G-protein coupled receptor member X1 (Homo sapiens), Q96LB2;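 active means calcium-response B-score plate-corrected more than 3 library SD below zero, starting fluorescence within 5 deviations, no agonist response on first addition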;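 further: peak minus trough fluorescence over baseline after final BAM8-22 challenge near maximal dose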
RGS4 act = RGS4 potentiators or activators, primary screen, cell-based, HEK293 M3R inducible RGS4, calcium flux; AID 463111, 2010; actives 0.92% (n = 310,000); B-score at 10 µM; carbachol calcium flux Fluo4; hits give low values;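 active means B-score of the integrated calcium signal more than 4 SD below the library mean, with starting fluorescence not abnormally high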;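 further: negative B-score means reduced calcium response which marks RGS4 activation or potentiation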
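Detection: kinetic calcium fluorescence imaging with Fluo4-AM dye, 2 µM / Material: HEK293 cells with stable M3R and inducible RGS4 / Schedule: recording 10 s baseline at 1 Hz, 100 s post-agonist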
MrgX1 ag = agonists of human MrgX1 receptor, primary screen, HEK293 cells, Fluo-4 calcium flux; Mas-related G-protein coupled receptor member X1 (Homo sapiens), Q96LB2; actives 0.44% (n = 310,000); B-score at 10 µM; Fluo-4 calcium fluorescence, agonist mode; hits give high values;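 active means calcium response B-score plate-corrected fluorescence ratio at least 3 library SD, with starting fluorescence B-score inside 5 SD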
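Material – MrgX1-expressing HEK293 cells · Input – 15,000 cells seeded per well · Dosing – compound as first of three additions · Times – overnight seeding, then 1 h dark dye loading · Measured by – kinetic Fluo-4 NW fluorescence of intracellular calcium · Read-out – B-scored fluorescence response ratio · Benchmarks – positive and negative control wells on each plate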
RGS4 block = RGS4 inhibitors, primary screen, cell-based, HEK293 M3R inducible RGS4, calcium flux. Regulator of G-protein signaling 4 (Homo sapiens), P49798. Fluo-4 calcium flux; hits give high values; triggered by carbachol at its EC20. B-score at 10 µM. actives 0.45% (n = 310,000);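 active means B-score, a plate-corrected calcium signal, over three deviations above library mean, with baseline fluorescence within five deviations of library mean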;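 further: RGS4 expression induced by doxycycline in cells with stable M3 receptor; B-score is computed from the integrated fluorescence ratio over baseline after carbachol; higher B-score means a larger calcium signal and so more RGS4 inhibition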
Target sequence (P49798 whole entry, looked up): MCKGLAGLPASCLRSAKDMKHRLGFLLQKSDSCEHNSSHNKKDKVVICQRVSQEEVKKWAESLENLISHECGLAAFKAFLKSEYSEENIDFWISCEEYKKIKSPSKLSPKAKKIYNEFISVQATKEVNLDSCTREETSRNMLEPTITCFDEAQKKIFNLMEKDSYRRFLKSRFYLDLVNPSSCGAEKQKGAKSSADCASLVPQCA
MrgX1 PAM = positive allosteric modulators of MrgX1, primary screen, HEK293 cells, Fluo-4 calcium flux. Mas-related G-protein coupled receptor member X1 (Homo sapiens), Q96LB2. FDSS; hits give high values. B-score at 10 µM. actives 0.63% (n = 310,000). AID 588675, 2011;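 active means plate-corrected calcium response at least 3 library SD above typical, normal starting fluorescence, not activating the receptor alone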;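 further: compound read alongside a low EC10 to EC30 dose of BAM8-22 agonist; peak minus trough fluorescence over baseline measured at the second addition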
RGS4 inh valid = enhanced carbachol calcium response, M3R/RGS4 cells, RGS4 inhibitor project, cell-based, validation screen, HEK293 M3R/RGS4, calcium flux | shares compounds with RGS4 block | carbachol calcium Fluo-4 fluorescence; carbachol added at its EC20; 0 = buffer wells, 100 = carbachol control | calcium response, % at 10 µM | actives 65% (n = 1,700) | AID 492999, 2010;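 active means duplicate-averaged calcium response above the buffer-only control mean plus 5 SD of those controls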;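 further: integrated fluorescence ratio F max minus min over baseline F0; higher response in RGS4-induced cells means RGS4 inhibition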
M3R Ca ctr = carbachol calcium response in non-induced M3R cells, confirmation, counter-screen for RGS4 inhibitor project, cell-based, HEK293 M3R. shares compounds with RGS4 block. carbachol calcium Fluo-4; submaximal (EC20) carbachol stimulus; buffer wells 0%, carbachol control wells 100%. activity (percent), % at 10 µM. actives 20% (n = 1,900); call rule not given here;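 further: RGS4 induction absent so cells express M3R without RGS4; higher means more calcium signal and flags a non-specific hit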
RGS4 inh ctr2 = second RGS4 inhibitor counter-screen in uninduced cells lacking carbachol. HEK293 M3R/RGS4 non-induced, Fluo-4 calcium, no carbachol; normalised: buffer wells 0%, carbachol wells 100%. shares compounds with RGS4 block. actives 22% (n = 1,900). calcium response (agonist-mode artifact), % at 10 µM. AID 493001;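 active means duplicate-averaged calcium rise in uninduced cells above buffer wells' mean plus 5 SD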
* = called active by the depositor; i = inactive; x = no result given. Sampled rows, rich in hits. Any-hit rate of the full collection: about 4.1%.

SMILES	Kir21 inh	MrgX1 antag	RGS4 act	MrgX1 ag	RGS4 block	MrgX1 PAM	RGS4 inh valid	M3R Ca ctr	RGS4 inh ctr2
NS(=O)(=O)c1ccc(Nc2nc(-c3ccc(O)cc3)cs2)cc1	-0.04	i	i	i	i	i	x	x	x
CCOC(=O)c1cc(-c2ccc(/C=N\n3cnnc3)o2)ccc1Cl	-0.12	i	i	i	i	i	x	x	x
O=C(CN1CCN(S(=O)(=O)c2ccccc2F)CC1)NC1CCCC1	-1.43	i	i	i	i	i	x	x	x
O=C(CSc1nc2c(cnn2-c2ccc(F)cc2)c(=O)[nH]1)N1CCCc2ccccc21	0.47	i	i	i	i	i	i	i	i
Cc1ccc(NC2=NC(c3ccc(F)cc3)n3c(nc(C)cc3=O)N2)c(C)c1 (centres undefined)	0.26	i	i	i	i	i	x	x	x
CCCC1S/C(=N/N=C/c2ccc(OC)cc2)N(Cc2ccc(OC)cc2)C1=O (centres undefined)	-0.32	i	i	i	i	i	x	x	x
O=C(NCCN1CCCCCC1)C1CCCN1S(=O)(=O)c1cccc2nsnc12 (centres undefined)	-0.13	i	i	i	i	i	x	x	x
CCOc1ccc(C(C)=O)cc1COC(=O)C(C)N=C1NS(=O)(=O)c2ccccc21 (centres undefined)	-0.1	i	i	i	i	i	x	x	x
COc1cc(CNCCSc2nnnn2C)cc(Br)c1OCc1ccccc1F	-0.09	i	i	i	i	i	x	x	x
CCOP(=O)(OCC)C(NC(=O)C(F)(F)F)c1ccccc1 (centres undefined)	0.96	i	i	i	i	i	x	x	x
Cc1cc2cc(C)c(NCCNC(=O)c3ccccc3F)nc2cc1C	0.33	i	i	i	i	i	i	i	i
CCn1c(SCC(=O)Nc2cc(C)on2)nc2c(c1=O)SCC2	-0.59	i	i	i	i	i	x	x	x
Cc1ccc(C(C2C(=O)CC(C)(C)CC2=O)C2C(=O)CC(C)(C)CC2=O)s1	-0.75	i	i	i	24.5*	i	17.0%*	i	i
COc1ccc(-c2[nH]ncc2-c2csc(C)n2)c(O)c1	0.4	i	i	i	i	i	x	x	x
CCOC(=O)c1c(-c2cccc([N+](=O)[O-])c2)cn2ccccc12	0.37	i	i	i	i	i	x	x	x
Cc1ccc(/C=C/C(=O)c2ccccc(=O)c2O)c(C)c1	-1.16	i	i	i	i	i	x	i	34.0%*
O=C(CSc1nc(O)c(-c2ccccc2)c(=O)[nH]1)N1CCOCC1	-0.15	i	i	i	i	i	x	x	x
OCC1(Cc2ccccc2C(F)(F)F)CCN(Cc2ccccc2)CC1	-0.25	i	i	i	i	i	x	x	x
COc1ccc(-c2sc3ccc(OC)cc3c2C#CCCO)cc1	-0.46	i	i	i	i	i	i	i	i
Nc1nc(Nc2ccccc2)nc2c1ncn2[C@@H]1O[C@H](CO)[C@@H](O)[C@H]1O	2.15	i	i	i	6.18*	6.45*	23.5%*	i	357.0%*
Cc1cc(C)n(CC(O)Cn2c3ccc(Cl)cc3c3cc(Cl)ccc32)c(=O)n1 (centres undefined)	-0.65	i	i	i	8*	i	25.0%*	i	i
CC1=CC2=NC(=O)/C(=C/c3cccn3Cc3ccccc3)C(=N)N2O1	-0.51	i	i	i	i	i	x	x	x
Nc1nc(F)nc2c1ncn2[C@@H]1O[C@H](CO)[C@@H](O)[C@H]1O	-0.57	i	i	i	10.9*	i	51.5%*	30.5%*	i
CC(=O)Nc1cccc(C(=O)/C=C/c2ccc(F)cc2)c1	-0.99	i	i	i	i	i	i	i	10.5%*
CCN(C(=O)Cc1c(C(=O)O)n(C)c2ccccc12)c1cccc(C)c1	0.23	i	i	i	i	i	i	i	i
SMILES	Kir21 inh	MrgX1 antag	RGS4 act	MrgX1 ag	RGS4 block	MrgX1 PAM	RGS4 inh valid	M3R Ca ctr	RGS4 inh ctr2
COc1ccc(Nc2nnc(-c3ccc(C)cc3)c3ccccc23)cc1C(=O)N1CCCCC1	-0.4	i	i	i	i	i	x	i	i
CCn1nc(NS(=O)(=O)c2ccc([N+](=O)[O-])cc2)c2cc3cccc(C)c3nc21	2.9	i	i	i	17.1*	i	22.0%*	37.0%*	i
O=C(O)C(c1ccccc1)N1C(=O)/C(=C\c2ccc(-c3ccc(Br)cc3)o2)SC1=S (centres undefined)	1.72	x	-7.76*	x	9.56*	x	9.0%*	i	234.0%*
Cc1ccc(C(C[N+](=O)[O-])Sc2ccc(N)cc2)cc1 (centres undefined)	-3.69	i	i	32.9*	14.2*	i	28.0%*	i	i
COc1ccc(-c2cc(C#N)nc(Cl)n2)cc1	1.04	i	i	i	i	i	x	x	x
O=C(CSc1n[nH]c(=O)n1C1CC1)Nc1ccccc1	-1.68	i	i	i	i	i	x	x	x
COc1cccc(CNS(=O)(=O)c2c(C)nc3sccn3c2=O)c1	0.09	i	i	i	i	i	x	x	x
O=c1[nH]c(NNC(=S)NCc2ccccc2)nc2c1C1(CCCCC1)Cc1ccccc1-2	0.14	i	i	i	12.6*	i	30.0%*	i	i
